From article PMC2585982 (Toxicology and applied pharmacology, 2008)
Values joined by “and” are separate entries in the source; they are usually repeats but may differ in a detail not shown here. Equal values may be shown once. Read-outs that look alike come from different tables or passages of the source.

Tests used:
[1] = biological target: T1, PXR (Mus musculus, UniProt O54915); test: GAL-PXR reporter assay; format: cell-based
T1 sequence (O54915 143-430 limits assumed): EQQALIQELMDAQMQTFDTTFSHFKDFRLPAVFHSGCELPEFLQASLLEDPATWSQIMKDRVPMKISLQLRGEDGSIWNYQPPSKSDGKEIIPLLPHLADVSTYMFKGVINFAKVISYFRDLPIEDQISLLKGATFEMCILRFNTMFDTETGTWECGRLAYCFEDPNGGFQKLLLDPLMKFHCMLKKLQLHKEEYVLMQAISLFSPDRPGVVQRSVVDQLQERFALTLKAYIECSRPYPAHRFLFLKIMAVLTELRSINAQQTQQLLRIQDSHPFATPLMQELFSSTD

[2] = biological target: T2, SXR (Homo sapiens, UniProt O75469); test: GAL-SXR reporter assay; format: cell-based
T2 sequence (O75469 146-433 limits assumed): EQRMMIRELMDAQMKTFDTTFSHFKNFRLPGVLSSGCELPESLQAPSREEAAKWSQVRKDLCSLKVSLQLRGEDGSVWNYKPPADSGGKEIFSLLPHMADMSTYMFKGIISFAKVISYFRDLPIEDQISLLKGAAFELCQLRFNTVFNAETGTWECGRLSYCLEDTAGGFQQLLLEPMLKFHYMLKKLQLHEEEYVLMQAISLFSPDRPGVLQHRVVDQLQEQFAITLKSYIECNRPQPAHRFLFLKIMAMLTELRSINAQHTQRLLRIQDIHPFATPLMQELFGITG

[3] = biological target: SXR (Homo sapiens, UniProt O75469); test: SXR-DR3 reporter assay; format: cell-based
Target sequence in this assay (O75469 whole entry, the tested form may be a part): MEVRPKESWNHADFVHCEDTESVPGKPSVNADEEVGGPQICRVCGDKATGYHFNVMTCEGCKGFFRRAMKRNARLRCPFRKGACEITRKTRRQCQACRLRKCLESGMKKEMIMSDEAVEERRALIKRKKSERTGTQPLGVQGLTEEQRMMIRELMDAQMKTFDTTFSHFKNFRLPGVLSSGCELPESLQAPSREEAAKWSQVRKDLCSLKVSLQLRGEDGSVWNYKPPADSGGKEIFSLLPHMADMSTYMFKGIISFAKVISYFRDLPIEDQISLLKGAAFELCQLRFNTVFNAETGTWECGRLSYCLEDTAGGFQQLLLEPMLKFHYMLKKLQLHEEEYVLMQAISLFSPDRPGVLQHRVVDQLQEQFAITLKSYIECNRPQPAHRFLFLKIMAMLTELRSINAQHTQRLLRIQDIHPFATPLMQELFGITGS
Target sequence in this assay (P19793 whole entry partner, the tested form may be a part): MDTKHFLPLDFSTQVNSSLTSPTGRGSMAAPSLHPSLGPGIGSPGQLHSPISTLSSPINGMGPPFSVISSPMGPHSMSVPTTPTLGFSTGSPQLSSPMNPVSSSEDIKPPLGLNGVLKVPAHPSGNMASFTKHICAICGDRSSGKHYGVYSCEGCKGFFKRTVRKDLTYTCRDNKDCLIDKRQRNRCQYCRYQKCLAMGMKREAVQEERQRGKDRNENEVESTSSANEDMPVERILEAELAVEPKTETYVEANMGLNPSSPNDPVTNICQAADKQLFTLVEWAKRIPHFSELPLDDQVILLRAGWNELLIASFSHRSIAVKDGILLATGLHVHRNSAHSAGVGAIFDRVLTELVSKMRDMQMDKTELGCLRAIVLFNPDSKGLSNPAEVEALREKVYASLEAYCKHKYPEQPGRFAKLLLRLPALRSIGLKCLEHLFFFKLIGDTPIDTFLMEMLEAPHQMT

[4] = biological target: PXR LBD and SRC-1 RID (Mus musculus, UniProt O54915); test: Mammalian two-hybrid assay, Gal-SRC-1 RID + VP-L-PXR in CV-1 cells; format: cell-based; conditions: isopimpinellin 50 μM; PCN 10 μM; Figure 7A
Outline: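 Mammalian two-hybrid in CV-1 cells co-transfected with Gal-SRC-1 RID and/or VP-L-PXR, plus MH100-tk-luc reporter and CMX-β-gal. Cells were exposed to compound or solvent control in medium for 18–24 h. Interaction was taken as luciferase activity normalised to β-gal activity; mean ± SD.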

[5] = biological target: SXR and SRC-1 RID (Homo sapiens, UniProt O75469); test: Mammalian two-hybrid assay, Gal-SRC-1 RID + VP-L-SXR in CV-1 cells; format: cell-based; conditions: isopimpinellin 50 μM, RIF 10 μM
[6] = biological target: mCAR-LBD fused to the Gal4 DNA binding domain (Mus musculus, UniProt O35627); test: CAR transfection assay, Gal4-mCAR LBD fusion reporter in HepG2 cells; format: cell-based, murine; conditions: HepG2, 4 μM androstanol; 250 nM TC or 0.1–100 μM isopimpinellin, 24 h
[7] = test system: P450s 1A1/2; test: Liver microsomal P450 1A activity; format: in vivo, mice; conditions: mouse, in vivo
[8] = test system: P450s 2B9/10; test: Liver microsomal P450 2B activity; format: in vivo, mice; conditions: mouse, in vivo
[9] = test system: P450 3A11; test: Liver microsomal P450 3A activity; format: in vivo, mice; conditions: mouse, in vivo
[10] = test system: GST (DCNB, GST μ); test: Liver cytosolic GST activity, DCNB as substrate, after oral dosing of mice; format: in vivo; conditions: C57BL/6 mice, 100 mg/kg p.o. 3 days, vs corn oil
[11] = test system: NQO; test: Liver cytosolic NQO activity; format: in vivo, mice; conditions: female SENCAR mice, 35, 70, 150 mg/kg p.o. 4 days, vs corn oil
[12] = test system: GSTπ; test: Western blot of liver cytosol, GSTπ protein expression; format: in vivo; conditions: SENCAR mice, 35, 70, 150 mg/kg p.o.
[13] = test system: GSTμ; test: Western blot of liver cytosol, GSTμ protein expression; format: in vivo, mice; conditions: SENCAR mice, 35, 70, 150 mg/kg p.o.
[14] = test system: GSTp mRNA; test: Northern blot of liver RNA, GSTp mRNA in CAR; format: in vivo, mice; conditions: isopimpinellin 150 mg/kg p.o. 24 h; TC 3 mg/kg i.p. 6 h
[15] = test system: P450 1A1/1A2; conditions: mouse, in vivo
[16] = test system: P450 2B10; conditions: mouse, in vivo
[17] = test system: Cyp2b10 mRNA; test: Northern blot of liver RNA, Cyp2b10 mRNA in CAR; conditions: isopimpinellin 150 mg/kg p.o. 24 h, TC 3 mg/kg i.p. 6 h
[18] = test system: Cyp3a11 mRNA; test: Northern blot of liver RNA, Cyp3a11 mRNA in CAR; conditions: isopimpinellin 150 mg/kg p.o. 24 h, TC 3 mg/kg i.p. 6 h

PXR LBD and SRC-1 RID, sequence (Q15788 570-780 partner limits assumed, one chain of several): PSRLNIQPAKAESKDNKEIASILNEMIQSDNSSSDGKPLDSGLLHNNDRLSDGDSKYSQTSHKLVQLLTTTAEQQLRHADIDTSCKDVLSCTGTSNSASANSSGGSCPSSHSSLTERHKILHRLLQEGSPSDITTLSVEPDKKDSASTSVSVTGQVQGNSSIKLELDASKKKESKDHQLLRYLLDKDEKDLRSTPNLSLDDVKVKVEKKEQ
SXR and SRC-1 RID, sequence (Q15788 570-780 partner limits assumed, one chain of several): as above
mCAR-LBD fused to the Gal4 DNA binding domain, sequence (O35627 119-358 limits assumed): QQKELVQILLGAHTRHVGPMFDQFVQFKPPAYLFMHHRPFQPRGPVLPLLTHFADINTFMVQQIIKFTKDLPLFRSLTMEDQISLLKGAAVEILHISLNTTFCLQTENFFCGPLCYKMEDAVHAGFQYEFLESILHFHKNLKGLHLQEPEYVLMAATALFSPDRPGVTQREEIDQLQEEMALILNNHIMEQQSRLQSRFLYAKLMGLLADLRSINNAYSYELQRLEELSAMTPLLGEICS

With `COc1c2ccoc2c(OC)c2oc(=O)ccc12` [isopimpinellin, 5,8-dimethoxypsoralen] the EC50 [1] was about 17 µM, the “Max (concentration to reach maximal effect), GAL-PXR” value ([1]; CV-1 cells, 18–24 h) was 100,000 nM and the EC50 ([1]; ED50, GAL-PXR activation, CV-1 cells, 18–24 h, luciferase normalized by β-gal) was 18 µM and 17.8 µM. The “Concentration to reach maximal effect, times higher than PCN” value ([1]; GAL-PXR reporter system) was 30 times, the EC50 [2] was about 35 µM and the “Max (concentration to reach maximal effect), GAL-SXR” value ([2]; CV-1 cells, 18–24 h) was 100,000 nM. For the same compound, the EC50 ([2]; ED50, GAL-SXR activation, CV-1 cells, 18–24 h, luciferase normalized by β-gal) was 35.5 µM, the “Concentration to reach maximal effect, times higher than RIF” value ([2]; GAL-SXR reporter system) was 10 times and the EC50 [3] was 39.8 µM. The “Max (concentration to reach maximal effect), SXR-DR3” value ([3]; CV-1 cells, full length SXR) was 100,000 nM, the “Induced interaction of PXR LBD and SRC-1 RID compared to the control” value [4] was “over 4 fold” and the “Induced interaction of receptor LBD and SRC-1 (Figure 7B)” value [5] was ~ 2 fold. The “Effect on the inhibitory effect of androstanol on Gal4 reporter expression (mCAR-LBD)” value [6] was “counteracted”, the “P450 1 activity, liver microsomes, dose-response study” value [7] was “significant increases” and the “Increase in P450 2B9/10 enzyme activity, dose-response study” value [8] was 300 fold. The “P450 2B activity, liver microsomes, dose-response study” value [8] was “significant increases”, the “Increase in P450 2B activity (pentoxyresorufin), liver microsomes” value ([8]; po, 100 mg/kg) was ~ 5 fold and the “P450 3A activity, liver microsomes, dose-response study” value [9] was “increased”. The “Increase in P450 3A activity (testosterone), liver microsomes” value ([9]; po, 100 mg/kg) was 3–4 fold, the “GST activity using DCNB as a substrate, liver cytosol” value [10] was “highest increase” and the “Liver cytosolic NQO activity, dose-response study” value [11] was “increased at all doses”. The “Hepatic expression of GST π protein, dose-response study” value [12] was “modest increase”, the “Hepatic expression of GST μ protein, dose-response study” value [13] was “no increase” and the “Increase in hepatic GSTp mRNA, CAR(−/−) mice” value [14] was at least 5 fold. The “Increase in hepatic GSTp mRNA, female CAR(+/+) mice” value [14] was ~ 8 fold, the “P450 1A1/1A2 protein levels, dose-response study” value [15] was “elevated” and the “P450 1A1/1A2 protein expression (western blot densitometry)” value ([15]; po, 100 mg/kg) was “increased”. For the same compound, the “Increase in P450 2B9/10 protein expression (optical density), dose-response study” value [16] was 2–3 fold, the “P450 2B10 protein levels, dose-response study” value [16] was “significantly elevated” and the “P450 2B10 protein expression (western blot densitometry)” value ([16]; po, 100 mg/kg) was “increased”. The “Induction of hepatic Cyp2b10 mRNA, CAR(−/−) mice” value [17] was “attenuated”, the “Induction of hepatic Cyp2b10 mRNA, CAR(+/+) mice” value ([17]; male and female) was ~ 4 fold and the “Induction of hepatic Cyp3a11 mRNA, CAR(−/−) mice” value [18] was “still observed”. For the same compound, the “Induction of hepatic Cyp3a11 mRNA, CAR(+/+) mice” value ([18]; male and female) was ~ 4 fold.
